Measurements collected from several papers.
Target: Serine/threonine-protein kinase TAO2 (TAOK2, Homo sapiens, UniProt Q9UL54)
Residues used in one study (Q9UL54 1-1235): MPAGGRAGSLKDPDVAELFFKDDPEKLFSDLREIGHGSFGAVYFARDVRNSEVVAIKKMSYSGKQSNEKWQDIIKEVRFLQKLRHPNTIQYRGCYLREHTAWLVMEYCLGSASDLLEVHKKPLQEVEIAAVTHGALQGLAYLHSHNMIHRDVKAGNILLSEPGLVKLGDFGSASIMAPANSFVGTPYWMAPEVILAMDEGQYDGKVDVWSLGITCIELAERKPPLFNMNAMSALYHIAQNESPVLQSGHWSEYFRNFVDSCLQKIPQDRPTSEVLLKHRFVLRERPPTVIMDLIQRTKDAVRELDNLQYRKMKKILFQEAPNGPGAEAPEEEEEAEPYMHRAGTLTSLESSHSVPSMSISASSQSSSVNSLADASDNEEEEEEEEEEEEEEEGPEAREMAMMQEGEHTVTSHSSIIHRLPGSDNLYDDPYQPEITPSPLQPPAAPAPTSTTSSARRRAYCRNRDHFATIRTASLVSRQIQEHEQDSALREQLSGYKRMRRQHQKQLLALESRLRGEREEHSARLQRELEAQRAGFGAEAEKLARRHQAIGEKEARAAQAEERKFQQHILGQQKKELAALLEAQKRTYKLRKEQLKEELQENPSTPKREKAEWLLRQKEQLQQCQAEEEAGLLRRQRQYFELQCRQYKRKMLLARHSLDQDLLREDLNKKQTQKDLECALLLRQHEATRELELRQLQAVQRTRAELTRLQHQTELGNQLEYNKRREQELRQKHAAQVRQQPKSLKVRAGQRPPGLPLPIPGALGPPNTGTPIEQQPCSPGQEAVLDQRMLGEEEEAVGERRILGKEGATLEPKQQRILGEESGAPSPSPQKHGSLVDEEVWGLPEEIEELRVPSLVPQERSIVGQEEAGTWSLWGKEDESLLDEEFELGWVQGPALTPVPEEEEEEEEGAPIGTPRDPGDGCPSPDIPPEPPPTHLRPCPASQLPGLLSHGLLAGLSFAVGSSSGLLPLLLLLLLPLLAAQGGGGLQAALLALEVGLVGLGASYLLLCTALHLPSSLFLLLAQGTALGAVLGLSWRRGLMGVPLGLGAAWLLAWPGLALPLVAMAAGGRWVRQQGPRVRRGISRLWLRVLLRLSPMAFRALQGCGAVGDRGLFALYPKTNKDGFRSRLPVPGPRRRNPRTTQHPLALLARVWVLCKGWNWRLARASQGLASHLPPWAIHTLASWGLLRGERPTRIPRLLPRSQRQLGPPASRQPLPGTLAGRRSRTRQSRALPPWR

Compound	assay	setting	quantity	result
CCCOc1ccc(OC)c(F)c1C(=O)c1ccc(C(=O)N[C@@H]2CNC[C@H]2NC(=O)c2ccc3[nH]ncc3c2)cc1	enzyme activity, inhibitor	10 µM	remaining activity	95%
C[C@@H]1CCN(c2nccc(-c3cnn4ncccc34)n2)C1	binding	1 µM	remaining binding	75%
CCCS(=O)(=O)Nc1ccc(F)c(C(=O)c2c[nH]c3ncc(-c4ccc(Cl)cc4)cc23)c1F	enzyme activity, inhibitor	1 µM	inhibition	< 10%
CC(=O)N1CCC(c2ccc(C(=O)NC3=NCCN3)cc2C(F)(F)F)CC1	cell-free assay, competition with immobilised ligand	1 µM	remaining binding	100%
Nc1ncnc2occ(-c3ccc(NC(=O)Nc4cc(C(F)(F)F)ccc4F)cc3)c12	cell-free assay, inhibitor	20 µM	remaining signal	0%
CN1CCN(c2cnc3c(C4CCN(C(=O)c5ccc(OC(F)(F)F)cc5N)CC4)ncnc3c2)CC1	cell-free assay, competition with immobilised ligand	1 µM	remaining binding	100%
CNC(=O)c1cc(Oc2ccc(NC(=O)Nc3ccc(Cl)c(C(F)(F)F)c3)cc2)ccn1	enzyme activity, inhibitor	10 µM	inhibition	102%
c1ccc(CNc2nc(N3CCOc4ccccc43)nc3c2CCCC3)cc1	target engagement in cells, inhibitor, chemoproteomics	20 mM	inhibition	-2.6%
Cc1cc(NC(=O)c2cccc3cc(-c4cccc5[nH]nc(N)c45)ccc23)ccc1F	enzyme activity, inhibitor	0.1 µM	activity vs control	86%
COc1cc(Cl)c(C(=O)N[C@@H](CN[C@H]2CC[C@@H](N)CC2)Cc2ccc(C#N)cc2)cc1-c1ccc(CN[C@H](C)c2ccc(C)cc2)o1	enzyme activity, inhibitor	1 µM	remaining activity	96%
CC(C)(C)c1nc2c(s1)c1nc(N)ncc1c1ccc(NS(=O)(=O)c3c(F)cccc3F)c(F)c12	enzyme activity, inhibitor, radiometric	1 µM	remaining activity	84%
O=C(NS(=O)(=O)c1ccc(NCC2CCOCC2)c([N+](=O)[O-])c1)c1ccc(N2CCN(Cc3ccc(C(F)(F)F)cc3-c3ccc(Cl)cc3)CC2)cc1Oc1cnc2[nH]ccc2c1	cell-free assay, competition with immobilised ligand	1 µM	remaining binding	82%
COc1cc(-c2cc(-c3ccc(N4CCNCC4)cc3)cnc2C)cc(OC)c1OC	enzyme activity, inhibitor	0.1 µM	inhibition	2%
Fc1cccc(-n2cnc3c(NCc4nc5c(F)c(F)ccc5[nH]4)nc(N4CCOCC4)nc32)c1	binding, competition with immobilised ligand	10 µM	binding vs control	35%
Cc1ccc(Nc2nccc(N(C)c3ccc4c(C)n(C)nc4c3)n2)cc1S(N)(=O)=O	enzyme activity, inhibitor	0.3 µM	inhibition	43%
O=C(N1CCS(=O)(=O)CC1)N1C[C@H](c2ccc(OC(F)(F)F)cc2)C[C@H](c2nc(C3CC3)no2)C1	cell-free assay, competition with immobilised ligand	1 µM	remaining binding	100%
CCN(CC)CCNC(=O)c1c(C)[nH]c(/C=C2\C(=O)Nc3ccc(F)cc32)c1C	enzyme activity, inhibitor	0.3 µM	inhibition	-3%
O=C(Nc1ccc(Oc2ccc(F)cc2)cc1)N1CCc2ncccc2[C@H]1c1ccc(F)cc1	cell-free assay, competition with immobilised ligand	1 µM	remaining binding	100%
